Data from ChEMBL document CHEMBL4392872, “Phomanolides C-F from a Phoma sp.: Meroterpenoids Generated via Hetero-Diels-Alder Reactions” (J Nat Prod, 2019).
Calls of active or inactive are those of the source. The calls are words filed in the database; no cut-off is given here.

What was measured:
Type in all cases: functional, cell-based
[1] = test system: SH-SY5Y; assay: Cytotoxicity against human SH-SY5Y cells at 50 uM measured after 48 hrs by MTS assay
[2] = test system: H4; assay: Cytotoxicity against human H4 cells at 50 uM measured after 48 hrs by MTS assay
[3] = test system: U-251; assay: Cytotoxicity against human U251 cells at 50 uM measured after 48 hrs by MTS assay
[4] = test system: MCF7; assay: Cytotoxicity against human MCF7 cells at 50 uM measured after 48 hrs by MTS assay
[5] = test system: HeLa; assay: Cytotoxicity against human HeLa cells at 50 uM measured after 48 hrs by MTS assay
[6] = test system: H4; assay: Cytotoxicity against human H4 cells measured after 48 hrs by MTS assay; conditions: H4, 48 h
Summary of the method: (§1)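 Cells seeded at 1.0 × 10^4 per well and allowed to attach overnight. Medium then replaced with medium holding the test compound, positive control cisplatin, or 0.1% DMSO vehicle. Incubated 48 h at 37 °C, 5% CO2. MTS added and incubated 90 min at 37 °C in the dark, then OD read at 490 nm. Triplicate wells per concentration; each test run three times.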

[7] = test system: SH-SY5Y; assay: Cytotoxicity against human SH-SY5Y cells measured after 48 hrs by MTS assay; summary of the method: as §1
[8] = test system: MCF7; assay: Cytotoxicity against human MCF7 cells measured after 48 hrs by MTS assay; conditions: MCF7, 48 h; summary of the method: as §1
[9] = test system: U-251; assay: Cytotoxicity against human U251 cells measured after 48 hrs by MTS assay; conditions: U-251, 48 h; summary of the method: as §1
[10] = test system: HeLa; assay: Cytotoxicity against human HeLa cells measured after 48 hrs by MTS assay; summary of the method: as §1

## CC1=CC(=O)O[C@@]23CC(=O)O[C@@]12C[C@H]1C[C@H](O)/C(C)=C\CC(C)(C)/C=C/C[C@]1(C)O3
[1]
  Activity: inactive
[2]
  Activity: inactive
[3]
  Activity: inactive
[4]
  Activity: inactive
[5]
  Activity: inactive

## CC1=CC(=O)O[C@@]23CC(=O)O[C@@]12C[C@H]1C[C@H](O)[C@@]2(C)Oc4cc(O)c(=O)cc(C)c4C[C@H]2CC(C)(C)/C=C/C[C@]1(C)O3
[6]
  IC50: 44.6 µM
[7]
  IC50: 132 µM
[8]
  IC50: 68.4 µM
[9]
  IC50: 38.8 µM

## CC1=CC(=O)O[C@@]23CC(=O)O[C@@]12C[C@H]1C[C@H](O)[C@@]2(C)Oc4cc(O)cc(C)c4C[C@H]2CC(C)(C)/C=C/C[C@]1(C)O3
[1]
  Activity: inactive
[2]
  Activity: inactive
[3]
  Activity: inactive
[4]
  Activity: inactive
[5]
  Activity: inactive

## Cc1cc(O)cc2c1C[C@H]1CC(C)(C)/C=C/C[C@]3(C)OC4=CC(=O)O[C@]5(C)CC(=O)O[C@]45C[C@H]3C[C@H](O)[C@@]1(C)O2
[10]
  IC50: 50 µM
[7]
  IC50: 83.5 µM
